Screening results (PubChem BioAssay)
T cruzi repl = T. cruzi replication inhibition | T. cruzi beta-gal in NIH3T3, luminescence, 90 h | inhibition, % (concentration not given with the values) | 300,000 tested, 1.4% active;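 active means mean inhibition across valid replicates above about 55%, limit read from the data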;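 further: signal also drops with host cell toxicity which is not excluded here; 0% = plate median of DMSO wells and 100% = zero luminescence signal; higher percent means less beta-gal luminescence so fewer parasites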
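Read-out: Parasite load inhibition, % | Test system: Mouse NIH/3T3 fibroblasts infected with β-gal-expressing T. cruzi Tulahuen C4 | Amount: 5,000 cells/well | Medium: DMEM, 2% fetal bovine serum | Signal: GalScreen β-gal luminescence, detergent lysis, 60 min | Timing: 3 h attach, ≥90 h co-culture | Also added: Tulahuen C4 trypomastigotes, 5000/well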
pCIP destab = compounds decreasing mouse p/CIP protein stability; Q05BA5; F442A p/CIP-EGFP cells, EGFP fluorescence, 16 h; decrease of EGFP signal, % at 10 µM; 290,000 tested, 0.01% active; AID 1984;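 active means EGFP signal decrease of at least 30% at 10 µM or well 3 SD below plate mean, unless failing retest; inactive means the rest, including hits failing retest or dose response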
H9c2 protect = modulators protecting cardiomyocytes from myocardial damage; AID 588492; H9c2 cardiomyocytes, H2O2 injury protection, ATPLite, 2 h; 360,000 tested, 0.63% active; protection from H2O2 cell death, % at 20 µM;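 active means compounds giving at least 50% protection of heart cells from peroxide-induced death in the single-dose screen, raw or plate-pattern-corrected value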;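 further: 0% = DMSO wells with peroxide and 100% = DMSO wells without peroxide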
JMJD2C inh = blocks human GASC-1 demethylase activity. Q9H3R0. GST-JMJD2C(1-420) H3K9me3 demethylation, DELFIA europium. inhibition, % at 2.35 µM. 330,000 tested, 0.069% active. AID 2099;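 active means more than half of a compound's replicate wells show inhibition beyond 50%, single wells judged on their own value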;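 further: signal counts dimethyl H3K9 product captured on neutravidin plate; 0% = median of DMSO wells and 100% = 0.3 times that DMSO median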
Fh CTSL1 inh = blocks F. hepatica cathepsin L1 in PFM18AAP counter-screen; recombinant F. hepatica cathepsin L1, Z-Leu-Arg-MCA fluorescence; inhibition, % at 5.96 µM; 300,000 tested, 0.49% active;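 active means inhibition above the mean of all tested compounds plus 3 SD, set per screening campaign, cut at about 17% in these data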;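 further: 0% = plate median of test compound wells and 100% = 1 µM Z-Phe-Ala-diazomethylketone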
PP5 primary = PP5 (human) phosphatase inhibition; inhibition, % at 6.7 µM; 320,000 tested, 0.18% active; AID 1987; P53041; purified PP5c, OMFP substrate fluorescence;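 active means inhibition above the campaign's mean inhibition across all tested compounds plus 3 SD, cut at about 9.5% in these data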;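 further: 0% = DMSO only and 100% = 100 µM cantharidin control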
Target sequence (P53041 whole entry, looked up): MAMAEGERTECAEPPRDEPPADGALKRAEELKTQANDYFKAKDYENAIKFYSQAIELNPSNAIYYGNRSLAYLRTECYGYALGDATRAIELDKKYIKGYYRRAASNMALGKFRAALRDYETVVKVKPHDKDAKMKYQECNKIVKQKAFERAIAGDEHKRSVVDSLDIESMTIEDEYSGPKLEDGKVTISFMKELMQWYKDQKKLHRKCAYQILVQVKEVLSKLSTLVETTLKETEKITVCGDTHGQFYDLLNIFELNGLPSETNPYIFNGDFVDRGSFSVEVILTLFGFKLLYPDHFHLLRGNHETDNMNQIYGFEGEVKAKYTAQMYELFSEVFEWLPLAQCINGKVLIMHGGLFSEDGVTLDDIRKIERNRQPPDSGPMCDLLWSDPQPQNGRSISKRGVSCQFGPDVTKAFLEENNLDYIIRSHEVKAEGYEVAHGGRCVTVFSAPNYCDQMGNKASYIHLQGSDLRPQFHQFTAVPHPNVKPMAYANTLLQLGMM
Active calls of the source: *; / = no result given. The list is not random: actives were taken first. Their share in the collection is about 2.4%.

SMILES	T cruzi repl	pCIP destab	H9c2 protect	JMJD2C inh	Fh CTSL1 inh	PP5 primary
COc1cc(-c2cc(C(=O)Nc3cccc(C(C)=O)c3)c3ccccc3n2)cc(OC)c1OC	11.1	-11.6	54.7*	-11.9	1.0	2.1
O=C(Nc1ccncc1)Nc1cccc(Cl)c1Cl	65.8*	-3.5	-13.7	-0.5	/	/
O=C(N/N=C/c1cc(Cl)cc([N+](=O)[O-])c1O)c1ccccc1NS(=O)(=O)c1cccs1	26.5	-7.5	49.9*	2.4	11.9	-0.6
Cc1ccc(O)c(C(=O)CC(=O)c2ccc(C(C)(C)C)cc2)c1	-5.6	8.2	56.9*	2.8	-1.9	0.3
O=C(c1ccc(-c2ccccc2)c(F)c1)C1CCCN(CCCn2cccn2)C1 (configuration not stated)	44.9	-10.0	-4.2	25.5	-3.2	0.2
Cc1csc(NC(=O)CCC(=O)N(CC(=O)NC2CCCCC2)c2ccccc2)n1	9.6	-14.3	-0.1	71.0	-0.9	0.3
COc1cc(-c2nc3ccccn3c2NCC2CCCO2)ccc1O (configuration not stated)	-5.6	-5.9	4.6	2.1	-0.2	2.0
O=C(Nc1ccc(CSc2ccccc2)cc1)c1ccco1	2.6	-1.5	-3.3	2.4	2.2	0.7
CCC(C)[C@H](NC(=O)C1(c2ccccc2)CCN(C(=O)OC(C)(C)C)CC1)C(=O)N[C@@H](C(=O)O)c1ccccc1 (some centres not stated)	5.8	10.4	1.2	-24.9	4.1	4.1
O=C(c1cccc(NS(=O)(=O)c2ccc(F)c(F)c2)c1)N1CCCCC1	/	/	5.7	/	/	/
COc1ccc(S(=O)(=O)NCC2CCCN(C(=O)CCC(F)(F)F)C2)cc1 (configuration not stated)	2.1	-8.3	-1.0	0.3	-5.5	-1.7
Cc1ccccc1/C=N/NC(=O)Cn1cnc([N+](=O)[O-])n1	6.7	-9.7	4.1	-5.0	1.3	0.2
CCOC(=O)C1(C)C(=O)CC2c3nc4ccccc4cc3CN2C1=O (configuration not stated)	/	/	5.4	/	/	/
O=C(Nc1ccc(-c2csc(Nc3cccc(C(F)(F)F)c3)n2)cc1)c1ccccc1	78.6*	0.8	-7.2	/	0.8	5.7
CCCCCCCCC/C(=N\O)c1ccccn1	63.5*	3.3	45.8	73.9	9.8	5.3
O=C(NCc1ccccc1Br)c1ccncc1	-4.8	4.3	-5.7	-0.4	1.2	3.5
O=C(c1cnn2ccccc12)N(Cc1ccco1)C1CCCC1	2.0	-6.6	17.8	0.8	47.3*	-0.1
COc1cc(-c2nnc(-c3ccc(N4CCOCC4)cc3)o2)cc(OC)c1OC	-1.5	-10.3	53.1*	-9.0	0.9	3.1
COc1ccc(C2CC(c3ccc(Br)cc3)Nc3nc(N)nn32)cc1 (configuration not stated)	44.4	-5.8	-2.4	1.3	1.6	-2.5
CCNC(=O)C1(C)CCCN(C(=O)c2cc(C)n(C(C)(C)C)n2)C1 (configuration not stated)	/	/	1.9	/	/	/
CC1CCN(CCOCCOc2ccc(Cl)cc2Br)CC1	63.8*	2.4	12.0	3.8	4.4	2.6
Cc1nc2ccc(C(=O)Nc3cccc([N+](=O)[O-])c3)cc2s1	-32.5	-6.4	-2.0	2.2	0.2	1.4
COc1ccc(Br)cc1CN(C)CC(=O)NCc1ccc(F)cc1	3.0	4.1	-3.0	52.7*	-0.1	3.5
Cc1nn2c(N3CCN(C)CC3)cc(C(C)(C)C)nc2c1-c1ccccc1	66.6*	1.1	0.1	3.0	0.3	0.9
COc1ccc(C(=O)N2CCCC(C)(C(=O)NS(=O)(=O)C3CC3)C2)cc1 (configuration not stated)	/	/	2.9	/	/	/
SMILES	T cruzi repl	pCIP destab	H9c2 protect	JMJD2C inh	Fh CTSL1 inh	PP5 primary
Cc1cc(/C=N/NC(N)=S)c(C)n1-c1ccc(Br)cc1	36.7	1.8	-9.5	-15.0	41.8*	1.9
CCc1cc(=O)oc2cc(OC(C)C(=O)NCC3CCC(C(=O)O)CC3)c(Cl)cc12 (configuration not stated)	4.7	-5.7	-3.6	-2.1	5.0	-0.1
O=Nc1c(O)[nH]c2ccc(Cl)c(Cl)c12	/	/	-5.6	/	/	/
COc1ccc2c(c1)c(CC(=O)Nc1ccc(C)cc1)c(C)n2C(=O)c1ccc(Cl)cc1	56.4*	-0.9	-15.0	-5.9	6.2	-0.2
COc1ccc(Cl)cc1NC(=S)NNC(=O)CC(C)C	-4.0	-3.5	2.9	-1.2	26.6*	-0.4
Cc1c(C)n(CCN(C)C)c2ccc(C(=O)OCCN(C)C)cc12	32.6	-9.7	8.5	3.7	1.7	1.1
Cc1ccc(NC(=O)c2cc(N3C(=O)CCC3=O)ccc2N2CCOCC2)cc1	-27.7	-12.7	-3.5	-13.1	-3.2	3.3
CCOC(=O)c1c(NC(=O)COC)sc2c1CCCC2	12.2	-1.0	-1.0	1.4	2.6	3.9
O=C(O)CSCC(=O)Nc1ccccc1SCCS(=O)(=O)c1ccc(Cl)cc1	-4.7	-12.2	0.4	0.8	/	/
COc1ccc2nc(C)cc(N/N=C/c3ccc(F)cc3)c2c1	60.8*	-10.1	-21.6	-6.2	0.7	2.8
CCOC(=O)c1sc2nccc(N(C)C)c2c1N=CNOCc1c(F)cccc1Cl	69.9*	-6.6	1.8	-5.9	3.3	4.0
O=C(Nc1ccc(N2CCCC2)c(Cl)c1)c1ccc(Br)o1	54.7*	6.6	8.1	-1.8	1.8	4.4
CC(C)Oc1ccccc1C1(c2ccccc2)NC(=O)NC1=O (configuration not stated)	-4.8	-7.4	1.1	7.0	0.1	-0.1
Cc1c(C)n(Cc2ccccc2)c2ccc(C(=O)OCCCN(C)C)cc12	60.5*	-11.8	-8.3	-0.9	6.6	4.1
CC(C)Cc1nc(SCC(=O)NCC2CCCO2)c2c(=O)n(C)c(=O)n(C)c2n1 (configuration not stated)	-5.0	8.4	-0.3	1.3	-7.3	-0.3
O=C(c1cc2cccc([N+](=O)[O-])c2oc1=O)N1CCOCC1	3.8	-0.7	-1.4	-15.5	29.3*	0.0
O=c1[nH]n(Cc2ccccc2)c(=O)c2ccccc12	0.9	-2.8	56.5*	-2.7	-0.3	-1.5
CC(=O)N/N=C/c1cc([N+](=O)[O-])ccc1OCCOc1ccccc1	-4.8	3.3	5.7	-0.9	1.1	1.0
CC(C)OC(=O)C1OC1(C)c1ccccc1 (configuration not stated)	/	/	5.0	/	/	/
Cc1ccc([C@H]2C[C@@H](O)[C@H](n3cc(-c4ccc(F)cc4)nn3)CN2C(=O)C2CCCCC2)cc1	/	/	-8.3	/	/	/
C/C(=N\Nc1nc(C(C)(C)C)cs1)c1ccccc1	72.7*	5.6	-6.5	3.3	4.6	2.8
